NR2E3 ag-1 – inhibitors of NR2E3-RetCOR corepressor binding, primary screen, NR2E3 agonist project, biochemical, TR-FRET, GST-NR2E3, biotin-RetCOR. Photoreceptor-specific nuclear receptor (Homo sapiens), Q9Y5X4. 1536-well. inhibition of corepressor binding, % at 4.78 µM. 320,000 tested, 0.12% active. AID 2300, 2010;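 active means percent inhibition above the cutoff of mean plus 3 SD of all tested compounds, set per screening campaign, cut at about 20% in these data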
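Test system – NR2E3–RetCOR corepressor complex · Quantity – NR2E3 fusion 1.35 nM · Buffer or medium – Tris pH 7.5 · Incubation – Compound–protein incubation for 5 h at 4 °C · Technique – TR-FRET, Eu(K)-anti-GST donor, streptavidin-D2 acceptor, ex 340, em 617/671 nm · Evaluation – percent inhibition of 671/617 nm emission ratio versus biotin and DMSO controls · Plate – 1536-well format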
GalR3 antagonist – GalR3 antagonists in HEK293 cells, primary screen, cell-based, fluorescence readout; Galanin receptor type 3 (Homo sapiens), O60755; HEK293 GalR3-CNG cAMP membrane potential fluorescence; galR3 body fused to GalR1 C-terminus; inhibition, % at 3 µM; 360,000 tested, 0.44% active; AID 651719, 2012;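 active means inhibition above the screen-wide average plus 3 SD, cut at about 13% in these data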;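 further: forskolin and galanin both at EC90 stimulate the cells; cAMP rise reported by CNG channel membrane potential dye signal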
Target sequence (O60755 1-299 limits assumed): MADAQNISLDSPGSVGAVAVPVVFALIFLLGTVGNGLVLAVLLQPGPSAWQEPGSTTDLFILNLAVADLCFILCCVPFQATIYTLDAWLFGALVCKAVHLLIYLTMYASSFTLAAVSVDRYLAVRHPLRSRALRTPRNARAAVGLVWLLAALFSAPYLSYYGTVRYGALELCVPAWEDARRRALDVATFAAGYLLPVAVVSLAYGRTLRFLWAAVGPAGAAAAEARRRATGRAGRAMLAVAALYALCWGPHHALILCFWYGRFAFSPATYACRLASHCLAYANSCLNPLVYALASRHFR
CHT allo act – CHT positive allosteric modulators, primary screen, cell-based, membrane potential dye, choline EC20; High affinity choline transporter 1 (Homo sapiens), Q9GZV3; CHT-expressing cells; stronger effect = higher value; LV-AA mutant CHT in HEK293 cells; B-score at 10 µM; 310,000 tested, 0.49% active; AID 488977, 2010;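 active means initial fluorescence not abnormally high and integrated response B-score, plate-corrected, over 3 SD above library mean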
NR2F2 inh – NR2F2 transcriptional activity inhibitors, primary screen, cell-based, luciferase reporter, HEK293T, luminescence. COUP transcription factor 2 (Homo sapiens), P24468. inhibition, % at 8.6 µM. 370,000 tested, 0.7% active. AID 686940, 2013. HEK293T NGFI-A luciferase reporter;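 active means inhibition above a per-plate cutoff, mean inhibition of test wells between control levels plus 3 SD, cut at about 38% in these data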;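 further: cells cotransfected with COUP-TFII expression vector driving the NGFI-A reporter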
CHT inh – inhibitors of human choline transporter CHT. High affinity choline transporter 1 (Homo sapiens), Q9GZV3. CHT-expressing cells, membrane potential dye, choline response; stronger effect = lower value. B-score at 10 µM. 310,000 tested, 0.86% active;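 active means B-score over 3 SD under the library average, and starting fluorescence ratio not unusually high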;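 further: choline stimulus applied at its EC90 after an EC20 pre-addition; B-score computed on integrated fluorescence ratio after choline addition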
NR2E3 ag-2 – NR2E3 agonists in two-hybrid cells, primary screen, cell-based, luminescence, CHO-S, Gal4-NCOR/VP16-NR2E3. Photoreceptor-specific nuclear receptor (Homo sapiens), Q9Y5X4. AID 602229, 2012. 360,000 tested, 0.35% active. luciferase. inhibition of corepressor binding, % at 3.98 µM;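 active means inhibition above the mean of all tested compounds plus 3 SD, cut at about 70% in these data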;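 further: higher means lower luciferase signal from less NR2E3 corepressor binding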
NR2E3 ag conf – NR2E3 agonist confirmation in cells, cell-based, luminescence, CHO-S two-hybrid; 2,300 tested, 51% active; CHO-S mammalian two-hybrid NR2E3-NCOR, luciferase luminescence; AID 624378, 2012; inhibition, % at 3.98 µM; shares compounds with NR2E3 ag-2;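 active means average inhibition above a cutoff equal to the mean inhibition of all tested compounds plus one SD, cut at about 70% in these data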
GAL4-VP16 luc – GAL4-VP16 reporter modulators, confirmation, counter-screen for NR2E3 agonist project, cell-based, luminescence, CHO-S, high throughput; shares compounds with NR2E3 ag-2; CHO-S GAL4-VP16 luciferase reporter; inhibition, % at 3.98 µM; 2,300 tested, 29% active; AID 624379, 2012;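 active means mean inhibition above a cutoff equal to the average over all tested compounds plus one standard deviation, cut at about 70% in these data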;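 further: luciferase from a UAS reporter driven by GAL4-VP16 transactivation; higher means less reporter light so more repression of VP16 activity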
GalR3 antag conf – GalR3 antagonist hit confirmation, cell-based, fluorescence, triplicate; shares compounds with GalR3 antagonist; HEK293 GalR3 CNG cAMP biosensor, membrane potential fluorescence; galR3 fused to GalR1 carboxy tail; challenged with forskolin and galanin at EC90; inhibition, % at 3 µM; 1,600 tested, 59% active; AID 652245, 2013;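 active means inhibition above the primary screen's cutoff, the mean inhibition of all screened compounds plus 3 SD, cut at about 13% in these data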
CNG parental – nonspecific cAMP agonists in parental HEK-CNG cells, counter-screen for GalR3 antagonist project, cell-based, fluorescence, high throughput | shares compounds with GalR3 antagonist | HEK293-CNG parental cells, cAMP membrane potential fluorescence; normalised: DMSO wells 0%, forskolin wells 100% | activation, % at 3 µM | 1,600 tested, 10% active | AID 652268, 2013; in the data active means activation above about 1.3%
Of the large screens only hits and unclear results are named; the others gave an inactive call (follow-up assays come after a bar, where shown). Only some compounds are listed: those with a hit (about 2.3% of all), similar ones and a draw of the others.

COC1=CC(=O)[C@]2(C=C1OC)OC[C@@H]1Oc3c(ccc4c3C=CC(C)(C)O4)C(=O)[C@@H]12	GalR3 antagonist 41, NR2F2 inh 73 (no result: NR2E3 ag-1, CHT allo act, CHT inh, NR2E3 ag-2) | GalR3 antag conf 98 | CNG parental inactive
COc1c(OP2(=S)OCC(C)(C)CO2)cnn(C2CCCCC2)c1=O	none (no result: NR2E3 ag-1, CHT allo act, CHT inh)
O=C(NC1CN2CCC1CC2)c1cc(-c2ccc(Cl)cc2)nc2ccccc12 (configuration not stated)	none (no result: NR2E3 ag-1, GalR3 antagonist, CHT allo act, CHT inh, NR2E3 ag-2)
COc1ccc2c(c1)/C(=C/c1cnc[nH]1)C(=O)N2	CHT allo act 8.82, NR2E3 ag-2 80.8 | NR2E3 ag conf 85.6 | GAL4-VP16 luc inactive
CCn1c(C)c(C(=O)O)c2cc(OC)ccc21	GalR3 antagonist 13 | GalR3 antag conf inactive | CNG parental inactive
CCC(=NCc1ccco1)c1c(O)n(C)c(=O)n(C)c1=O	none
Cc1cc(N2CCNC[C@H]2C)ccc1N1CCN[C@H](C)C1	none (no result: NR2E3 ag-1, CHT allo act, CHT inh, NR2E3 ag-2)
CCc1nn2c(=O)c(F)c(N3CCNCC3)nc2s1	none (no result: NR2E3 ag-1, CHT allo act, CHT inh)
O=C1NC(=O)C(=Cc2csc3ccccc23)C(=O)N1	none
CCC(=NC(C)c1ccccc1)c1c(O)[nH]c(=O)[nH]c1=O (configuration not stated)	none
CCCCn1nnnc1C(CCSC)N1CCC2(CC1)C(=O)NCN2c1ccccc1 (configuration not stated)	none (no result: NR2E3 ag-1, CHT allo act, CHT inh)
CCCCNS(=O)(=O)c1ccc(OCC(=O)N2CCN(Cc3ccc4c(c3)OCO4)CC2)cc1	GalR3 antagonist 14 | GalR3 antag conf 17 | CNG parental inactive

High-throughput results: PubChem BioAssay, several laboratories
